The text below walks through data of ChEMBL document CHEMBL1141691, “Synthesis and antibacterial activity of the C-7 side chain of 3-aminoquinazolinediones” (Bioorg Med Chem Lett, 2008).

The test system of one experiment is Staphylococcus aureus. The experiment is described as follows: Antibacterial activity against Staphylococcus aureus 29213 by microbroth dilution susceptibility assay. The experiment is classed as functional. The procedure, abridged:
(§1)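 MIC determined by standard broth microdilution following CLSI (formerly NCCLS) guidelines. Value is the lowest concentration inhibiting bacterial growth.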
(Broth dilution looks for growth in wells or tubes with falling amounts of substance.)

Experiment [1] relates to Escherichia coli. Kind of experiment: Antibacterial activity against wild-type Escherichia coli MC4100 by microbroth dilution susceptibility assay. The experiment is classed as functional. The procedure, abridged: as §1
Experiment [2] can be described thus: Inhibition of Escherichia coli DNA gyrase.
The test system of another experiment is Streptococcus pyogenes. The experiment is described as follows: Antibacterial activity against Streptococcus pyogenes C203 by microbroth dilution susceptibility assay. It is filed as functional. The method in brief: as §1
The subject of the next experiment is Enterococcus faecalis. The experiment is described as follows: Antibacterial activity against Enterococcus faecalis MGH-2 by microbroth dilution susceptibility assay. It is filed as functional. The procedure, abridged: as §1
For experiment [3], the system named is Escherichia coli. Kind of experiment: Antibacterial activity against TolC knock-out Escherichia coli by microbroth dilution susceptibility assay. The experiment is classed as functional. The method in brief: as §1

≈ marks a conversion by molar mass, not a printed value. Where only a bound is given, the exact number is not on record here.

On to `Cc1c(N2CCC(C(C)(C)N)C2)c(F)cc2c(=O)n(N)c(=O)n(C3CC3)c12` (stereo unspecified), for which the MIC (commonly the lowest concentration that inhibits growth of the organism) against Staphylococcus aureus turned out to be 1 µg/mL (≈ 2.66 µM); in the experiment with Escherichia coli [1], 16 µg/mL (≈ 42.6 µM); against Streptococcus pyogenes, 0.125 µg/mL (≈ 0.333 µM); with Enterococcus faecalis it was 2 µg/mL (≈ 5.33 µM); in the experiment with Escherichia coli [3] it was 0.25 µg/mL (≈ 0.666 µM). Moreover, the half-maximal inhibitory concentration (IC50) (as a rule, the point on the concentration scale where inhibition reaches its midpoint) in experiment [2] was 1600 nM.
Consider `Cc1c(N2CCNCC2)c(F)cc2c(=O)n(N)c(=O)n(C3CC3)c12`, for which the MIC was found to be 32 µg/mL (≈ 96 µM) against Staphylococcus aureus; 4 µg/mL (≈ 12 µM) in the experiment with Escherichia coli [1]; 4 µg/mL (≈ 12 µM) in the experiment with Streptococcus pyogenes; 32 µg/mL (≈ 96 µM) against Enterococcus faecalis; 1 µg/mL (≈ 3 µM) against Escherichia coli [3]. In experiment [2], this compound came in with a concentration for half-maximal inhibition (IC50) of 3100 nM.
On to `Cc1c(N2CC[C@@H]([C@@H](C)N)C2)c(F)cc2c(=O)n(N)c(=O)n(C3CC3)c12`, for which the minimum inhibitory concentration (MIC) in the experiment on Staphylococcus aureus is 0.5 µg/mL (≈ 1.38 µM); with Escherichia coli [1] it was 2 µg/mL (≈ 5.53 µM); with Streptococcus pyogenes it was 0.06 µg/mL (≈ 0.166 µM); in the experiment on Enterococcus faecalis, 0.5 µg/mL (≈ 1.38 µM); with Escherichia coli [3] it was 0.13 µg/mL (≈ 0.36 µM). In experiment [2], the IC50 was determined as 300 nM.
As for `Cc1c(N2CC[C@@H]([C@H](C)N)C2)c(F)cc2c(=O)n(N)c(=O)n(C3CC3)c12`, the MIC against Staphylococcus aureus was determined as 0.13 µg/mL (≈ 0.36 µM); with Escherichia coli [1] it was 0.5 µg/mL (≈ 1.38 µM); against Streptococcus pyogenes, 0.015 µg/mL (≈ 0.0415 µM); with Enterococcus faecalis it was 0.06 µg/mL (≈ 0.166 µM); with Escherichia coli [3], 0.03 µg/mL (≈ 0.083 µM). Moreover, half-maximal inhibition in experiment [2] (IC50) required 200 nM.
Take `Cc1c(N2CCC(CN)C2)c(F)cc2c(=O)n(N)c(=O)n(C3CC3)c12` (stereo unspecified): the MIC was 0.5 µg/mL (≈ 1.44 µM) against Staphylococcus aureus; 2 µg/mL (≈ 5.76 µM) with Escherichia coli [1]; 0.06 µg/mL (≈ 0.173 µM) in the experiment with Streptococcus pyogenes; 0.5 µg/mL (≈ 1.44 µM) in the experiment with Enterococcus faecalis; 0.13 µg/mL (≈ 0.374 µM) against Escherichia coli [3]. In experiment [2], the IC50 was found to be 400 nM.
For `O=C(O)c1cn(C2CC2)c2cc(N3CCNCC3)c(F)cc2c1=O` [CIPROFLOXACIN], the minimal inhibitory concentration (MIC) in the experiment on Staphylococcus aureus came to 0.5 µg/mL (≈ 1.51 µM); against Streptococcus pyogenes, 2 µg/mL (≈ 6.04 µM); against Enterococcus faecalis, 0.4 µg/mL (≈ 1.21 µM).
`Cc1c(N2CCC(C3(N)CC3)C2)c(F)cc2c(=O)n(N)c(=O)n(C3CC3)c12` (stereo unspecified): the MIC is 0.25 µg/mL (≈ 0.669 µM) with Staphylococcus aureus; 2 µg/mL (≈ 5.36 µM) in the experiment with Escherichia coli [1]; 0.03 µg/mL (≈ 0.0803 µM) against Streptococcus pyogenes; 0.13 µg/mL (≈ 0.348 µM) in the experiment on Enterococcus faecalis; 0.03 µg/mL (≈ 0.0803 µM) with Escherichia coli [3]. Besides, the half-maximal inhibitory concentration (IC50) in experiment [2] amounted to 800 nM.
For the compound `Cc1c(N2CC[C@H]([C@@H](C)N)C2)c(F)cc2c(=O)n(N)c(=O)n(C3CC3)c12`, the minimal inhibitory concentration (MIC) against Staphylococcus aureus worked out at 1 µg/mL (≈ 2.77 µM); with Escherichia coli [1], 2 µg/mL (≈ 5.53 µM); in the experiment with Streptococcus pyogenes, 0.25 µg/mL (≈ 0.692 µM); in the experiment on Enterococcus faecalis, 0.25 µg/mL (≈ 0.692 µM); in the experiment on Escherichia coli [3], 0.13 µg/mL (≈ 0.36 µM). Also, the IC50 in experiment [2] was found to be 800 nM.
As for `Cc1c(N2CCC2)c(F)cc2c(=O)n(N)c(=O)n(C3CC3)c12`, the MIC was 32 µg/mL (≈ 105 µM) with Staphylococcus aureus; > 64 µg/mL against Escherichia coli [1]; 64 µg/mL (≈ 210 µM) against Streptococcus pyogenes; 64 µg/mL (≈ 210 µM) in the experiment with Enterococcus faecalis; 2 µg/mL (≈ 6.57 µM) against Escherichia coli [3]. Also, half-maximal inhibition in experiment [2] (IC50) was put at 12500 nM.
Regarding `Cc1c(N2CCC(C(C)N)C2)c(F)cc2c(=O)n(N)c(=O)n(C3CC3)c12` (stereo unspecified), the MIC in the experiment with Staphylococcus aureus turned out to be 0.5 µg/mL (≈ 1.38 µM); in the experiment with Escherichia coli [1], 4 µg/mL (≈ 11.1 µM); against Streptococcus pyogenes, 0.03 µg/mL (≈ 0.083 µM); in the experiment with Enterococcus faecalis, 1 µg/mL (≈ 2.77 µM); in the experiment with Escherichia coli [3], 0.25 µg/mL (≈ 0.692 µM). The compound also yielded an IC50 in experiment [2] of 600 nM.
As to `Cc1c(N2CCC(CCN)C2)c(F)cc2c(=O)n(N)c(=O)n(C3CC3)c12` (stereo unspecified), the MIC was 4 µg/mL (≈ 11.1 µM) with Staphylococcus aureus; 16 µg/mL (≈ 44.3 µM) in the experiment with Escherichia coli [1]; 0.125 µg/mL (≈ 0.346 µM) with Streptococcus pyogenes; 4 µg/mL (≈ 11.1 µM) with Enterococcus faecalis; 0.5 µg/mL (≈ 1.38 µM) against Escherichia coli [3]. The compound further had a concentration for half-maximal inhibition (IC50) in experiment [2] of 1200 nM.
As for `Cc1c(N2CCC(N)C2)c(F)cc2c(=O)n(N)c(=O)n(C3CC3)c12` (stereo unspecified), the MIC against Staphylococcus aureus came to 8 µg/mL (≈ 24 µM); in the experiment on Escherichia coli [1] it was 1 µg/mL (≈ 3 µM); in the experiment on Streptococcus pyogenes, 1 µg/mL (≈ 3 µM); against Enterococcus faecalis it was 8 µg/mL (≈ 24 µM); with Escherichia coli [3] it was 0.25 µg/mL (≈ 0.75 µM). In experiment [2], this compound returned an IC50 of 200 nM.
On to `CCN[C@@H](C)[C@@H]1CCN(c2c(F)cc3c(=O)n(N)c(=O)n(C4CC4)c3c2C)C1`, for which the MIC came to 0.5 µg/mL (≈ 1.28 µM) against Staphylococcus aureus; 8 µg/mL (≈ 20.5 µM) against Escherichia coli [1]; 0.13 µg/mL (≈ 0.334 µM) against Streptococcus pyogenes; 0.25 µg/mL (≈ 0.642 µM) against Enterococcus faecalis; 0.13 µg/mL (≈ 0.334 µM) with Escherichia coli [3]. Besides, half-maximal inhibition in experiment [2] (IC50) was put at 900 nM.
For the compound `Cc1c(N2CCCC2)c(F)cc2c(=O)n(N)c(=O)n(C3CC3)c12`, the minimum inhibitory concentration (MIC) in the experiment with Staphylococcus aureus was 1 µg/mL (≈ 3.14 µM); in the experiment on Escherichia coli [1], 16 µg/mL (≈ 50.3 µM); in the experiment on Streptococcus pyogenes, 1 µg/mL (≈ 3.14 µM); with Enterococcus faecalis it was 2 µg/mL (≈ 6.28 µM); with Escherichia coli [3], 0.13 µg/mL (≈ 0.408 µM). In experiment [2], this compound displayed an IC50 of 1900 nM.
As for `Cc1c(N2CCCCC2)c(F)cc2c(=O)n(N)c(=O)n(C3CC3)c12`, the MIC against Staphylococcus aureus is 4 µg/mL (≈ 12 µM); with Escherichia coli [1], > 64 µg/mL; against Streptococcus pyogenes, 4 µg/mL (≈ 12 µM); in the experiment on Enterococcus faecalis, 4 µg/mL (≈ 12 µM); against Escherichia coli [3], 0.25 µg/mL (≈ 0.752 µM). In experiment [2], this compound gave an IC50 of 6300 nM.
As to `CCC(N)C1CCN(c2c(F)cc3c(=O)n(N)c(=O)n(C4CC4)c3c2C)C1` (stereo unspecified), the MIC with Staphylococcus aureus amounted to 0.5 µg/mL (≈ 1.33 µM); in the experiment on Escherichia coli [1], 8 µg/mL (≈ 21.3 µM); against Streptococcus pyogenes it was 0.03 µg/mL (≈ 0.0799 µM); against Enterococcus faecalis, 0.25 µg/mL (≈ 0.666 µM); in the experiment with Escherichia coli [3], 0.13 µg/mL (≈ 0.346 µM). For the same compound, in experiment [2], the IC50 was 400 nM.
Turning to `CN[C@@H](C)[C@@H]1CCN(c2c(F)cc3c(=O)n(N)c(=O)n(C4CC4)c3c2C)C1`, the MIC stood at 0.5 µg/mL (≈ 1.33 µM) against Staphylococcus aureus; 4 µg/mL (≈ 10.7 µM) against Escherichia coli [1]; 0.015 µg/mL (≈ 0.04 µM) with Streptococcus pyogenes; 0.13 µg/mL (≈ 0.346 µM) against Enterococcus faecalis; 0.03 µg/mL (≈ 0.0799 µM) against Escherichia coli [3]. In experiment [2], this compound gave a 50% inhibitory concentration (IC50) of 200 nM.
Regarding `Cc1c(N2CC[C@H]([C@H](C)N)C2)c(F)cc2c(=O)n(N)c(=O)n(C3CC3)c12`, the minimum inhibitory concentration (MIC) stood at 2 µg/mL (≈ 5.53 µM) against Staphylococcus aureus; 4 µg/mL (≈ 11.1 µM) against Escherichia coli [1]; 0.5 µg/mL (≈ 1.38 µM) in the experiment with Streptococcus pyogenes; 2 µg/mL (≈ 5.53 µM) against Enterococcus faecalis; 0.13 µg/mL (≈ 0.36 µM) in the experiment with Escherichia coli [3]. Further, half-maximal inhibition in experiment [2] (IC50) required 600 nM.
With `Cc1c(N2CCC(C(N)c3ccccc3)C2)c(F)cc2c(=O)n(N)c(=O)n(C3CC3)c12` (stereo unspecified), the minimum inhibitory concentration (MIC) against Staphylococcus aureus came out at 0.13 µg/mL (≈ 0.307 µM); in the experiment on Escherichia coli [1], 4 µg/mL (≈ 9.45 µM); in the experiment with Streptococcus pyogenes, 0.03 µg/mL (≈ 0.0708 µM); against Enterococcus faecalis, 0.25 µg/mL (≈ 0.59 µM); in the experiment on Escherichia coli [3], 0.06 µg/mL (≈ 0.142 µM). The same compound came in with an IC50 in experiment [2] of 260 nM.
